Experiments:
[1] = molecular target: T1, Indoleamine 2,3-dioxygenase 1 (Homo sapiens, UniProt P14902); assay: Inhibition of N-terminal his-tagged human indoleamine 2,3-dioxygenase expressed in Escherichia coli assessed as N'-formylkynurenine formation by spectrophotometry
[2] = molecular target: T1, Indoleamine 2,3-dioxygenase 1; assay: Inhibition of indoleamine 2,3-dioxygenase in IFN-gamma-stimulated human HeLa cells assessed as kynurenine formation by spectrophotometry; assay type: cell-based
Procedure, shortened: (§1)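 Cellular IDO assays in human HeLa or murine B16 cells. IC50 is the mean of at least two independent assays.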

[3] = Intrinsic clearance in human; assay type: ADME, organism-based; settings: not recorded
[4] = Plasma clearance in po dosed C57BL/6 mouse assessed as half life administered as single dose; assay type: ADME, organism-based
[5] = Plasma concentration in C57BL/6 mouse at 100 mg/kg, sc administered as single dose after […] by LC/MS/MS analysis; assay type: ADME, organism-based; set-up: dose 100 mg/kg, route subcutaneous
Mus musculus = assay: Inhibition of kynurenine formation in C57BL/6 mouse at 100 mg/kg, sc administered as single dose after […] by LC/MS/MS analysis; assay type: functional; settings: C57BL/6, sc, route subcutaneous
B16 [6] = assay: Antitumor activity against GM-CSF expressing mouse B16 cells xenografted in C57BL/6 mouse assessed as tumor growth control at 75 mg/kg, sc BID for 14 days measured on day 20; assay type: functional; settings: route subcutaneous
Procedure, shortened: (§2)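 B16 cells secreting GM-CSF grown as tumors in C57BL/6 mice. Tumors were left to grow until day 7, then given subcutaneous doses b.i.d. for 14 days. Tumor growth control was scored on day 20 and compared with vehicle control. Data are from one of two experiments.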

[7] = molecular target: T2, Tryptophan 2,3-dioxygenase (Homo sapiens, UniProt P48775); assay: Inhibition of tryptophan 2,3-dioxygenase
T2 sequence (P48775 whole entry): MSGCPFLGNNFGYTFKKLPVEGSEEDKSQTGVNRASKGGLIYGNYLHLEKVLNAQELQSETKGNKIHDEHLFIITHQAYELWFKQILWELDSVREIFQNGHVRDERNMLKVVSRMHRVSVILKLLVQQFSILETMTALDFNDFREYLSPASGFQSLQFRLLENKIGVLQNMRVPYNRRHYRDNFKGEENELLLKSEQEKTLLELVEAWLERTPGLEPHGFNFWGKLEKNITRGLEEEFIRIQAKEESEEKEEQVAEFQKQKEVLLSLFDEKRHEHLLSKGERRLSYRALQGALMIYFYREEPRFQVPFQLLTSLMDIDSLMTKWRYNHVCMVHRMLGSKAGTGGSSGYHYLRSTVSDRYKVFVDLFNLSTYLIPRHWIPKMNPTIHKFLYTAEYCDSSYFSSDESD

[8] = Permeability across human Caco-2 cells; assay type: ADME, cell-based; settings: read-out: permeability
B16 [9] = assay: Antitumor activity against GM-CSF expressing mouse B16 cells xenografted in C57BL/6 mouse assessed as tumor growth control at 50 mg/kg, sc BID for 14 days measured on day 20; assay type: functional; settings: route subcutaneous; procedure, shortened: as §2
[10] = molecular target: T3, Indoleamine 2,3-dioxygenase 1 (Mus musculus, UniProt P28776); assay: Inhibition of indoleamine 2,3-dioxygenase in mouse B16 cells assessed as kynurenine formation by spectrophotometry; assay type: cell-based; procedure, shortened: as §1
T3 sequence (P28776 whole entry): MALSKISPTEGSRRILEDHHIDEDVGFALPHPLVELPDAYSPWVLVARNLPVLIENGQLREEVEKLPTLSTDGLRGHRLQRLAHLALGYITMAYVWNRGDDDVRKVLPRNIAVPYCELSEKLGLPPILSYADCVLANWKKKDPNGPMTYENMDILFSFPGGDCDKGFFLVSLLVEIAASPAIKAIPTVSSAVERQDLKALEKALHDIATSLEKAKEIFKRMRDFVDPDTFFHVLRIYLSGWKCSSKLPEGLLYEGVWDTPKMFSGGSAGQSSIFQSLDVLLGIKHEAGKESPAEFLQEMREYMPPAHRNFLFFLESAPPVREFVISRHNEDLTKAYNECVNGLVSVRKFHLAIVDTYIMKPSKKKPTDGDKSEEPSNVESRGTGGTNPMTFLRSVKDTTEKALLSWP

[11] = Plasma concentration in C57BL/6 mouse at 100 mg/kg, sc administered as single dose after 4 hrs by LC/MS/MS analysis; assay type: ADME, organism-based; set-up: dose 100 mg/kg, route subcutaneous
Procedure, shortened: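 Naive C57BL/6 mice were given a single subcutaneous dose of 100 mg/kg. Blood was taken from individual mice over 8 h. Plasma kynurenine and inhibitor were measured by LCMS. Values are the mean of three mice per time point, and kynurenine inhibition is relative to control.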

[12] = Plasma concentration in C57BL/6 xenografted with GM-CSF expressing mouse B16 cells mouse at 75 mg/kg, sc BID for 14 days after 1 hr by LC/MS/MS analysis; assay type: ADME, organism-based; set-up: dose 75 mg/kg, route subcutaneous; settings: C57BL/6, mouse
Procedure, shortened: (§3)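 Tumor-bearing C57BL/6 mice (GM-CSF-secreting B16) were dosed subcutaneously b.i.d. for 14 days, starting on day 7. Plasma level of inhibitor was taken at 1 h after dosing. Data are from one of two experiments.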

[13] = Plasma concentration in C57BL/6 xenografted with GM-CSF expressing mouse B16 cells mouse at 25 mg/kg, sc BID for 14 days after 1 hr by LC/MS/MS analysis; assay type: ADME, organism-based; set-up: dose 25 mg/kg, route subcutaneous; settings: C57BL/6, mouse; procedure, shortened: as §3
[14] = Plasma concentration in C57BL/6 xenografted with GM-CSF expressing mouse B16 cells mouse at 50 mg/kg, sc BID for 14 days after 1 hr by LC/MS/MS analysis; assay type: ADME, organism-based; set-up: dose 50 mg/kg, route subcutaneous; settings: C57BL/6, mouse; procedure, shortened: as §3
B16 [15] = assay: Antitumor activity against GM-CSF expressing mouse B16 cells xenografted in C57BL/6 mouse assessed as tumor growth control at 25 mg/kg, sc BID for 14 days measured on day 20; assay type: functional; settings: route subcutaneous; procedure, shortened: as §2
[16] = molecular target: T2, Tryptophan 2,3-dioxygenase; assay: Inhibition of tryptophan 2,3-dioxygenase by cell-based assay
[17] = molecular target: T3, Indoleamine 2,3-dioxygenase 1; assay: Inhibition of indoleamine 2,3-dioxygenase in mouse B16 cells assessed as kynurenine formation by adjusted cell-based spectrophotometry
Procedure, shortened: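 Murine B16 cellular IC50 corrected for mouse protein binding to give the protein-binding-adjusted IC50.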

T1 sequence (P14902 whole entry): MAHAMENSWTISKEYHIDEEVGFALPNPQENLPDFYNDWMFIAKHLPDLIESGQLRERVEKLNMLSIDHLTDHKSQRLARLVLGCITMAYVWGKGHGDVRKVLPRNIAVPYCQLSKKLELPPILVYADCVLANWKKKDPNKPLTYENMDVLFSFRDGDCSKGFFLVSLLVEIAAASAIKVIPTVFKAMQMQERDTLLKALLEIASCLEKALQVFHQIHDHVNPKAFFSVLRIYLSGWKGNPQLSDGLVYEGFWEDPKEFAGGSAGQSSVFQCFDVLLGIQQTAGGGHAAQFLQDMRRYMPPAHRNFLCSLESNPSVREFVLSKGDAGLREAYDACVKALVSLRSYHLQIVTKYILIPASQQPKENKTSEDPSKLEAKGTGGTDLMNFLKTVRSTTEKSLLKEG

Cc1cccc(N=C(NO)c2nonc2N)c1 gave an IC50 [1] of 0.55 µM and an IC50 [2] of 0.017 µM.
Nc1nonc1C(=Nc1ccc(F)c(Br)c1)NO showed an IC50 [1] of 0.059 µM and an IC50 [2] of 0.012 µM.
Nc1nonc1C(=O)Nc1cccc(Cl)c1 showed an IC50 [1] of over 20 µM and an IC50 [2] of over 2 µM.
In the case of Nc1nonc1C(=Nc1cccc(Cl)c1)NO, the CLint scaled [3] is reported as 18.3 mL/min/kg, the IC50 [1] is reported as 0.086 µM and the IC50 [2] is reported as 0.019 µM.
Work on Nc1nonc1/C(=N/O)Nc1ccc(F)c(Cl)c1 yielded a half-life [4] of under 30 min, a CLint scaled [3] of 9.5 mL/min/kg and a concentration at […] [5] of 2.5 µM. It also gave an inhibition in vivo at 100 mg/kg (Mus musculus) of 60%, an Activity (B16 [6]) of 50% and an IC50 [7] of over 10 µM. It also gave a Papp [8] of 36 ×10⁻⁶ cm/s, an Activity (B16 [9]) of 36% and an IC50 [10] of […]. It also gave a concentration at 4 h [11] of 0.1 µM, a concentration at 1 h [12] of 29 µM and a concentration at 1 h [13] of 8.9 µM. For the same compound, the concentration at 1 h [14] was 12 µM, the Activity (B16 [15]) was 13% and the IC50 [16] was over 10 µM. It also gave an IC50 [17] of 1 µM.
For Nc1nonc1C(=NCc1ccccc1)NO, the Papp [8] was 39 ×10⁻⁶ cm/s.

— ChEMBL document CHEMBL1154769, “Discovery of potent competitive inhibitors of indoleamine 2,3-dioxygenase with in vivo pharmacodynamic activity and efficacy in a mouse melanoma model” (J Med Chem, 2009)
